# Measured values as given in ChEMBL document CHEMBL3621200, “Toward the discovery of dual HCMV-VZV inhibitors: Synthesis, structure activity relationship analysis, and cytotoxicity studies of long chained 2-uracil-3-yl-N-(4-phenoxyphenyl)acetamides” (Bioorg Med Chem, 2015).
# pEC50: −log10 of the molar value. Activity calls are given as the source filed them. The calls are words filed in the database; no cut-off is given here.
# How the values were obtained:
# Human betaherpesvirus 5 [1] = experiment: Antiviral activity against human cytomegalovirus Davis infected in HEL cells assessed as reduction in viral plaque formation; assay type: functional, organism-based; settings: Human betaherpesvirus 5, Davis
# Outline: (§1)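 Confluent HEL fibroblasts were infected with 100 PFU of HCMV in the presence of varying compound concentrations. Plaques were counted once plaque formation was complete in untreated infected controls.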
# [2] = Cytotoxicity against human cytomegalovirus infected HEL cells assessed as alteration of cell morphology incubated for 3 days by microscopy; assay type: cell-based; settings: HEL cells infected with human cytomegalovirus
# Outline: (§2)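 Cytotoxicity was given as the minimum cytotoxic concentration (MCC): the compound concentration causing a microscopically detectable change in HEL cell morphology.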
# HEL [3] = experiment: Cytotoxicity against human cytomegalovirus infected HEL cells assessed as cell growth inhibition incubated for 3 days by coulter counter method; assay type: cell-based; settings: 72 h
# Outline: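 HEL cells were seeded at 5 × 10^3 cells/well and left to adhere and proliferate for 24 h, then compound-containing medium was added. After 3 days at 37 °C, cells were counted with a Coulter counter.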
# [4] = Selectivity index, ratio of CC50 for human cytomegalovirus AD169 infected HEL cells to EC50 for human cytomegalovirus AD169; assay type: toxicity, cell-based; settings: HEL cells infected with human cytomegalovirus AD169, read-out: Ratio CC50/EC50
# [5] = Selectivity index, ratio of CC50 for human cytomegalovirus Davis infected HEL cells to EC50 for human cytomegalovirus Davis; assay type: toxicity, cell-based; settings: HEL cells infected with human cytomegalovirus Davis, read-out: Ratio CC50/EC50
# [6] = Cytotoxicity against Varicella zoster virus infected HEL cells assessed as alteration of cell morphology incubated for 3 days by microscopy; assay type: cell-based; settings: human, HEL cells infected with Varicella zoster virus; outline: as §2
# HEL [7] = experiment: Cytotoxicity against Varicella zoster virus infected HEL cells assessed as cell growth inhibition incubated for 3 days by coulter counter method; settings: human, 72 h
# Human alphaherpesvirus 1 = experiment: Antiviral activity against HSV1 KOS; assay type: functional, organism-based
# Outline: (§3)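 Confluent cell monolayers in 96-well plates were inoculated with 100 CCID50 of virus together with varying compound concentrations. Cytopathicity was scored once it reached completion in untreated infected controls.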
# Human alphaherpesvirus 2 = experiment: Antiviral activity against HSV2 Lyons; assay type: functional, organism-based; outline: as §3
# [8] = system: Human herpesvirus 2 strain G; experiment: Antiviral activity against HSV2 G Lyons; assay type: functional, organism-based
# Vaccinia virus = experiment: Antiviral activity against Vaccinia virus Lederle; assay type: functional, organism-based; settings: Orthopoxvirus vaccinia
# Outline: (§4)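 Confluent cell monolayers (HEL, Vero, HeLa or MDCK) in 96-well plates were infected with 100 CCID50 of virus in the presence of varying compound concentrations. Cytopathicity was scored once it reached completion in untreated infected controls.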
# [9] = system: Vesicular stomatitis virus; experiment: Antiviral activity against Vesicular stomatitis virus; assay type: functional, organism-based; outline: as §4
# Coxsackievirus B4 = experiment: Antiviral activity against Human coxsackievirus B4; assay type: functional, organism-based
# Influenza A virus H3N2 = experiment: Antiviral activity against Influenza A virus H3N2; assay type: functional, organism-based; outline: as §4
# Influenza A virus = experiment: Antiviral activity against Influenza A virus H1N1; assay type: functional, organism-based; outline: as §4
# Influenza B virus = experiment: Antiviral activity against Influenza B virus; assay type: functional, organism-based; outline: as §4
# Human respirovirus 3 = experiment: Antiviral activity against Parainfluenza 3 virus; assay type: functional, organism-based
# [10] = system: Mammalian orthoreovirus 1; experiment: Antiviral activity against Reovirus 1; assay type: functional
# Sindbis virus = experiment: Antiviral activity against Sindbis virus; assay type: functional, organism-based
# Punta Toro virus = experiment: Antiviral activity against Punta Toro virus; assay type: functional, organism-based
# Feline coronavirus = experiment: Antiviral activity against Feline coronavirus; assay type: functional, organism-based
# [11] = system: Human immunodeficiency virus 1; experiment: Antiviral activity against HIV1 3B infected in human CEM cells assessed as reduction in virus- induced cytopathicity incubated for 4 to 5 days by microscopy based virus syncytium formation assay; assay type: functional, organism-based; settings: CCRF-CEM
# Outline: (§5)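 CEM cells at ~3 × 10^5 cells/mL, infected with 100 CCID50 of HIV per mL in the presence of compound dilutions. Incubated 4–5 days at 37 °C in humidified CO2. Syncytium (giant cell) formation scored by microscopy.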
# [12] = system: Human immunodeficiency virus 2; experiment: Antiviral activity against HIV2 ROD infected in human CEM cells assessed as reduction in virus- induced cytopathicity incubated for 4 to 5 days by microscopy based virus syncytium formation assay; assay type: functional, organism-based; settings: ISOLATE ROD, CCRF-CEM; outline: as §5
# Human betaherpesvirus 5 [13] = experiment: Antiviral activity against human cytomegalovirus AD169 infected in HEL cells assessed as reduction in viral plaque formation; assay type: functional, organism-based; settings: Human betaherpesvirus 5, AD169, HEL; outline: as §1
SMILES,pEC50 (Human betaherpesvirus 5 [1]),MCC at 72 h [2] [µM],CC50 (HEL [3]) [µM],MCC at 72 h [6] [µM],CC50 (HEL [7]) [µM],inhibition (Human alphaherpesvirus 1),inhibition (Human alphaherpesvirus 2),inhibition [8],inhibition (Vaccinia virus),inhibition [9],inhibition (Coxsackievirus B4),inhibition (Influenza A virus H3N2),inhibition (Influenza A virus),inhibition (Influenza B virus),inhibition (Human respirovirus 3),inhibition [10],inhibition (Sindbis virus),inhibition (Punta Toro virus),inhibition (Feline coronavirus),inhibition [11],further results
O=C(Cn1c(=O)ccn(CCCCCOc2ccc(Br)cc2)c1=O)Nc1ccc(Oc2ccccc2)cc1,6.01,20,8.7,> 100,8.7,inactive,inactive,inactive,inactive,inactive,inactive,inactive,inactive,inactive,inactive,inactive,inactive,inactive,inactive,inactive,selectivity ratio [4]: 9; selectivity ratio [5]: 9; inhibition [12]: inactive
O=C(Cn1c(=O)ccn(CCCCCCOc2ccc(Br)cc2)c1=O)Nc1ccc(Oc2ccccc2)cc1,6.70,4,11.7,4,11.7,inactive,inactive,inactive,inactive,inactive,inactive,inactive,inactive,inactive,inactive,inactive,inactive,inactive,inactive,inactive,pEC50 (Human betaherpesvirus 5 [13]): 6.54; inhibition [12]: inactive
CN(C(=O)Cn1c(=O)ccn(CCCCCOc2ccc(Br)cc2)c1=O)c1ccc(Oc2ccccc2)cc1,5.89,≥ 4,6.1,≥ 100,6,inactive,inactive,inactive,inactive,inactive,inactive,inactive,inactive,inactive,inactive,inactive,inactive,inactive,inactive,inactive,pEC50 (Human betaherpesvirus 5 [13]): 6.01; inhibition [12]: inactive
O=C(Cn1c(=O)ccn(CCCCOc2ccc(Br)cc2)c1=O)Nc1ccc(Oc2ccccc2)cc1,5.79,≥ 20,7.7,> 100,7.7,inactive,inactive,inactive,inactive,inactive,inactive,inactive,inactive,inactive,inactive,inactive,inactive,inactive,inactive,inactive,pEC50 (Human betaherpesvirus 5 [13]): 5.75; inhibition [12]: inactive
